This note sets out measurements from ChEMBL document CHEMBL1134500, “Investigations of new lead structures for the design of selective estrogen receptor modulators” (J Med Chem, 2001).

The target in assay [1] is Estrogen receptor (Bos taurus) (UniProt Q9XSB5+P49884). Put plainly: Displacement of 17-beta-[3H]-estradiol from estrogen receptor relative to 17-beta-estradiol. Format: protein assay. A digest of the protocol: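 Competitive binding with calf uterine cytosol as receptor source and 17β-[3H]estradiol (0.723 pmol per tube) as tracer. Compounds were dissolved in ethanol, diluted in TRIS buffer to six to eight concentrations and incubated overnight at 4 °C. Free ligand was removed with dextran-charcoal (90 min, 4 °C), then supernatant was scintillation counted. Nonspecific binding was set with 2 nmol estradiol. RBA = ratio of 50%-inhibiting concentrations (estradiol/sample) × 100%.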

The target of assay [2] is T1, Estrogen receptor (Homo sapiens) (UniProt P03372).
T1 sequence (whole entry): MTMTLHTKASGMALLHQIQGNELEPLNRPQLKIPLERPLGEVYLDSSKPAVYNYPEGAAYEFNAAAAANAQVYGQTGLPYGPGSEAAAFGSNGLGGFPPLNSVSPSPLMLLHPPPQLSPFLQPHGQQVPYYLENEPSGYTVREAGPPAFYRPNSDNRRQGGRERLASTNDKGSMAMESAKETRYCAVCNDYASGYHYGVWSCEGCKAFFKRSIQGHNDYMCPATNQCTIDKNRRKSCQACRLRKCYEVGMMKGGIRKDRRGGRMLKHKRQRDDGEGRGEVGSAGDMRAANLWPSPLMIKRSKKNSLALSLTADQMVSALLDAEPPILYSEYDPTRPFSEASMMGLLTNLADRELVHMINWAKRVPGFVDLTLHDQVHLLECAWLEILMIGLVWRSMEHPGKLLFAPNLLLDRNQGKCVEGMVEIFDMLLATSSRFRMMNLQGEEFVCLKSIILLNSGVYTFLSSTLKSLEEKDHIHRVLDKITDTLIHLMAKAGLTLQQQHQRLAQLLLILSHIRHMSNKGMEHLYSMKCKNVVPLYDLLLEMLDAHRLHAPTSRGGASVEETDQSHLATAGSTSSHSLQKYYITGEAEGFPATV
Put plainly: Transcriptional activation in MCF-7-2a cells expressing estrogen receptor alpha at 10e-6 M. Format: functional, cell-based. A digest of the protocol: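 MCF-7-2a cells were precultured one week in DMEM with L-glutamine, antibiotics and dextran/charcoal-treated BCS (50 mL/L), then seeded in six-well plates. After 24 h compounds were added (10^-5 to 10^-10 M final) and cells incubated 50 h, then lysed 20 min at room temperature. Luciferase luminescence (RLU) was read for 10 s and normalized to Bradford protein.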

SMILES strings stand for the structures. Bounds are passed on as bounds.

In turn, `Oc1ccc([C@H]2NCCN[C@H]2c2c(Cl)cc(O)cc2Cl)c(Cl)c1` had an RBA in assay [1] of less than 0.02%. In assay [2], this compound gave an Activation of 20%.

In assay [1], `COc1ccc([C@@H](N)[C@@H](N)c2c(Cl)cc(OC)cc2Cl)c(Cl)c1` came in with an RBA of 0%. The Activation in assay [2] is 0%.

In turn, `COc1ccc([C@H]2NCCN[C@H]2c2c(Cl)cc(OC)cc2Cl)c(Cl)c1` yielded an RBA in assay [1] of 0%. In assay [2], this compound had an Activation of 3%.

Consider `COc1ccc([C@H]2N=CN[C@H]2c2c(Cl)cc(OC)cc2Cl)c(Cl)c1`, for which, in assay [1], the RBA worked out at 0%. The compound also came in with an Activation in assay [2] of 6%.

In turn, `N[C@H](c1ccc(O)cc1Cl)[C@@H](N)c1c(Cl)cc(O)cc1Cl` returned an RBA in assay [1] of 1.5%. Also, the Activation in assay [2] was found to be 98%.

`Oc1ccc(-c2[nH]cnc2-c2c(Cl)cc(O)cc2Cl)c(Cl)c1` showed an RBA in assay [1] of 0.1%. Further, in assay [2], the Activation came to 27%.

As for `COc1ccc(-c2[nH]cnc2-c2c(Cl)cc(OC)cc2Cl)c(Cl)c1`, the RBA in assay [1] was determined as 0%. The same compound showed an Activation in assay [2] of 6%.
